# Bioassay records deposited in PubChem by Broad Institute.
# miR-122 sensor: inhibitors of miR-122 in Huh7 cells. Huh7 miR-122 Renilla luciferase sensor, 48 h; neutral wells = 0, positive control = 100. activation (reporter increase), % at 12.5 µM. actives 0.3% (n = 340,000). AID 602342;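 active = mean replicate activation score at least 90 and every replicate individually at or above 90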;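 also: higher luciferase means less miR-122 activity so hits act as miR-122 inhibitors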
# Env fusion inh: inhibitors of HIV Env-mediated cell fusion; HeLa-JRFL Env/CEM21 cell fusion, luciferase; inhibition, % at 12.3 µM; actives 1.1% (n = 360,000); AID 651610;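 active = mean replicate inhibition score of at least 50 and every replicate individually at or above 50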;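 also: 0% = plate neutral controls and 100% = maraviroc near 300 nM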
# S100A4 MyoIIA: blocks human S100A4 binding to myosin IIA peptide; AID 652163; actives 0.14% (n = 360,000); S100A4/TAMRA-MyoIIA peptide fluorescence polarization; inhibition, % at 10.7 µM; P26447;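 active = mean inhibition of at least 70% across replicates, with every replicate also reaching that level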
# Target sequence (P26447 whole entry, looked up): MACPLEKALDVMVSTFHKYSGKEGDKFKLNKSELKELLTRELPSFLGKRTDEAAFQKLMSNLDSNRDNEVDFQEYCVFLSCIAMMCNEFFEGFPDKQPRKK
#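 Material: S100A4 monomer protein / Buffer or medium: 50 mM HEPES pH 7.2, 10 mM CaCl2, 100 mM KCl / Times: 5 min incubation before reading / Benchmarks: neutral control DMSO, positive control TFP / Reagent: labelled myosin peptide probe, 5 nM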
# FN deposit inh: fibronectin deposition inhibition | AH1F fibroblasts, Alexa488-fibronectin deposition fluorescence, overnight | inhibition, % at 12.6 µM | actives 0.086% (n = 350,000) | AID 743247;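 active = mean inhibition across replicates of 30% or more, regardless of how many single replicates reach that level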;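 also: positive control wells lacked labelled fibronectin entirely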
#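 material = AH1F fibroblast monolayer depositing Alexa488-labelled fibronectin into matrix | amount = 10000 AH1F cells/well | buffer or medium = DMEM plus 2% serum, read in PBS | incubation = 1 h cell adhesion before compound, then overnight fibronectin incubation | detection = fluorescence at 485 nm excitation, 525 nm emission | evaluation = percent inhibition as loss of matrix-bound fibronectin fluorescence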
# Vif imaging: blocks HIV Vif function; HEK293T cells, Vif self-association by quenched fluorescence, imaging, 24 h; inhibition, % at 7.49 µM; actives 0.35% (n = 340,000); AID 602346; in the data active = inhibition above about 50%, passing the limit was not always enough
# rRNA inh HTS: inhibits bacterial ribosomal RNA function over humanized ribosomes; actives 1.6% (n = 350,000); AID 720706; GFP signal change (wild-type ribosome), % (no concentration beside the values); E. coli WT GFP vs humanized-ribosome RFP mutants, fluorescence, 24 h; hits give low values; DMSO median 0, no signal -100;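 active = significant combined selectivity score with lowered wild-type GFP, culture density cut under 30%, mutant RFP and density less affected; inactive = any of these conditions unmet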
# An asterisk follows results filed as active; . = not tested or not shown; [ ] = dose if it differs, or a comment. Most compounds without a hit are left out; they make up all but 2.6% or so of the library.
SMILES,miR-122 sensor,Env fusion inh,S100A4 MyoIIA,FN deposit inh,Vif imaging,rRNA inh HTS
O=C(C[C@H]1CC[C@H]2[C@@H](COC[C@H](O)CN2CCC(F)(F)F)O1)NCc1ccc(Oc2ccccc2)cc1,0[16.7 µM],56*[16.7 µM],.,-10,.,-13
CCc1cc(=O)oc2cc(OC(C)C(=O)NCc3ccccn3)ccc12 (stereo unspecified),-5,5,-1,-5,58*,2
COCCNC(=O)c1ccccc1NS(=O)(=O)c1ccc(Br)s1,5,-25,.,.,11,.
CC(C)CCNC(=O)c1cccc(S(=O)(=O)N2CCc3ccccc32)c1,22,0,.,11,-3,.
COc1cccc(-c2cc(NC=O)c3ncc(-c4cc(OC)c(OC)c(OC)c4)n3c2)c1,27,-269,-2,4,77*,5
Cc1ccc(OCCCCNC(C)c2ccccc2)c(C)c1 (stereo unspecified),-1,96*,-2,13,-9,-13
C[C@@]12C(=O)N(Cc3ccc(Cl)cc3)CC(=O)N1[C@H]1c3ccccc3OC[C@@H]1[C@@H]2c1ccccc1,-2,29,1,1,-1,1
CC(Oc1ccc(Cl)cc1)c1ccnn1S(=O)(=O)c1ccc(Cl)cc1 (stereo unspecified),111*,29,.,0,-1,.
O=C(NCC1CC1)[C@@H]1[C@@H](CO)[C@@H]2Cn3c(cccc3=O)[C@@H]2N1C(=O)Nc1ccccc1,.,.,.,.,.,-1
CO[C@@H]1CN(C)C(=O)c2ccc(NC(=O)C3CC3)cc2OC[C@H](C)N(Cc2ccccc2)C[C@@H]1C,-2[16.7 µM],.,-2,-4,.,-1
Cc1ccc(C(=O)NC(=S)c2c(C)cc3ccccn23)cc1,5,7,2,-12,5,-15*
O=c1[nH]c(=O)n([C@H]2C[C@H](O)[C@@H](CO)O2)cc1F,-9,70*,-3,8,4,-14
NC(=O)CSc1nc2cc([N+](=O)[O-])ccc2n1-c1cccc(C(F)(F)F)c1,-4,22,5,-7,-3,-22*
O=C(NC12CC3CC(CC(C3)C1)C2)OCCNC1CCCCC1,.,77*,1,-1,-5,5
O=C(c1cccc(F)c1)N1CC(=O)N2[C@H](C1)[C@H](c1ccc(-c3ccccc3)cc1)[C@@H]2CO,.,.,.,.,.,0
CN(C)C(=O)c1cccc(-c2cnc3c(NC=O)cc(-c4cccc(C(F)(F)F)c4)cn23)c1,.,56*,25,-2,-11,-43
C[C@H](CO)N1C[C@H](C)[C@@H](CN(C)C(=O)Nc2cccc3ccccc23)Oc2ccc(NC(=O)CCN3CCOCC3)cc2CC1=O,.,.,1,1,.,-4
CO[C@@H]1CN(C)C(=O)c2cc(NS(=O)(=O)CC(F)(F)F)ccc2OC[C@@H](C)N(C)C[C@H]1C,4[16.7 µM],2[16.7 µM],106*,.,.,-2
CCCCCC(=O)NC(=S)Nc1ccc(N2CCOCC2)cc1,.,-8,3,-10,-4,-27*
O=C(N/N=C/c1ccc([N+](=O)[O-])cc1)c1cc(-c2ccc3c(c2)OCO3)n[nH]1,.,-3,2,-2,8,-2
COCCCNC(=S)N/N=C/c1ccc2ccccc2c1,.,0,4,-1,-3,-32*
CCOC(=O)CCCCCC(=O)Nc1ccc2c(c1)CC(=O)N([C@H](C)CO)C[C@H](C)[C@H](CN(C)S(=O)(=O)c1ccc(OC)cc1)O2,0,96*,-1,2,-5,11
O=C(C[C@H]1CC[C@@H]2[C@H](COC[C@H](O)CN2C(=O)C2CCCC2)O1)NCc1ccncc1,122*[16.7 µM],.,-7,10,.,0
COc1ccc(Nc2nc(N)c([N+](=O)[O-])c(N3CCOCC3)n2)cc1,1,-20,2,0,2,-28*
CCCCNc1c(-c2ccc(OC)c(Sc3ccc(OC)cc3)c2)nc2cnccn12,.,-45,-10,0,61*,-1
SMILES,miR-122 sensor,Env fusion inh,S100A4 MyoIIA,FN deposit inh,Vif imaging,rRNA inh HTS
O=C(N/N=C/c1ccc([N+](=O)[O-])o1)c1cc2c(ccc3ccccc32)o1,.,-20,0,6,2,-24*
C#CCn1c(=O)c2c(ncn2C)n(C)c1=O,-5,72*,0,0,-1,0
CCOC(=O)c1sc(NC(C)=O)nc1C,-3,.,4,.,-6,0
CCCC(=O)Nc1ccc2c(c1)C(=O)N(C)C[C@@H](OC)[C@H](C)CN(Cc1nccs1)[C@@H](C)CO2,.,-28[16.7 µM],-4,-4,.,0
CC(C)CC(=NNC(=O)c1ccncc1)c1cc(Cl)ccc1O,-8,33,2,11,55*,-60
CCCCN1C(=O)C(O)(CC(=O)c2c(C)n[nH]c2C)c2cc(Br)ccc21 (stereo unspecified),13,-66,-2,8,13,-21*
Cc1cccc(OCC(=O)N/N=C/c2cccn2C)c1,-3,62*,0,4,-3,24
C[C@H](CO)N1C[C@H](C)[C@H](CN(C)C(=O)C2CCCCC2)OCCCC[C@H](C)Oc2ccc(NC(=O)Nc3ccc4c(c3)OCO4)cc2C1=O,-9[16.7 µM],78*[16.7 µM],-2,.,.,-1
COc1ccc(N(C)C(=O)Nc2ccc3nsnc3c2)cc1,-8,6,-4,.,-4,-3
COc1ccccc1S(=O)(=O)N[C@H]1CC[C@@H](CC(=O)N2CCN(C)CC2)O[C@@H]1CO,-1[16.7 µM],4[16.7 µM],-1,0,.,5
O=C(C[C@H]1C[C@H]2c3cc(NC(=O)c4cccnc4)ccc3O[C@H]2[C@H](CO)O1)NCc1ccccc1F,0[16.7 µM],4[16.7 µM],-18,-5,.,-4
Cc1ccc(NC(=O)C(=O)NCC2CCCN2S(=O)(=O)c2cccs2)cc1C (stereo unspecified),-9,25,-3,13,-17,-24
O=S(=O)(c1ccc(F)cc1)c1nc(-c2ccco2)oc1Nc1ccc(F)cc1,.,-126,.,-7,-1,.
COc1ccc2c3c(n(C)c2c1)[C@H](CO)N(C(C)=O)CC31CN(C(=O)c2ccccc2)C1,.,.,.,.,.,-2
